According to ChEMBL document CHEMBL1130046, “Modulation of melphalan resistance in glioma cells with a peripheral benzodiazepine receptor ligand-melphalan conjugate” (J Med Chem, 1997):
pIC50: −log10 of the molar value.

Legend:
[1] = test system: D283 Med; assay: The compound was tested for cytotoxicity against D283 (human) Glioma cell lines; assay type: functional, cell-based
[2] = test system: C6; assay: The compound was tested for cytotoxicity against C6-MR (Rat) Glioma cell lines; assay type: functional, cell-based
Outline: (§1)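 Adherent cells seeded in their usual medium and allowed to attach overnight at 37 °C. Drugs added fresh, melphalan in saline and others in ethanol (≤1% of well volume), then 48 h at 37 °C. SRB read-out: TCA fixation, SRB staining, dye taken up in 10 mM Tris, absorbance 560 nm. Growth expressed as % of control and IC50 calculated; two or three experiments. C6-MR selected by weekly 24 h melphalan steps starting at 10 µM. DAOY MR kept under 70-78 µM melphalan for 24 h every third passage.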

[3] = test system: SF-188; assay: The compound was tested for cytotoxicity against SF-188 (human) Glioma cell lines; assay type: functional, cell-based; outline: as §1
[4] = test system: Daoy; assay: The compound was tested for cytotoxicity against DAOY MR (human) Glioma cell lines; assay type: functional, cell-based; outline: as §1
[5] = test system: RG2; assay: The compound was tested for cytotoxicity against RG-2 (Rat) Glioma cell lines; assay type: functional, cell-based; outline: as §1
[6] = test system: SF-126; assay: The compound was tested for cytotoxicity against SF-126 (human) Glioma cell lines; assay type: functional, cell-based; outline: as §1
[7] = test system: D341 cell line; assay: The compound was tested for cytotoxicity against D341 (human) Glioma cell lines; assay type: functional, cell-based
[8] = test system: D341 cell line; assay: The compound was tested for cytotoxicity against D341 MR (human) Glioma cell lines; assay type: functional, cell-based
[9] = test system: C6; assay: The compound was tested for cytotoxicity against C6 (Rat) Glioma cell lines; assay type: functional, cell-based; outline: as §1
[10] = test system: D283 Med; assay: The compound was tested for cytotoxicity against D283 MR (human) Glioma cell lines; assay type: functional, cell-based
[11] = test system: Daoy; assay: The compound was tested for cytotoxicity against DAOY (human) Glioma cell lines; assay type: functional, cell-based; outline: as §1
[12] = molecular target: T1, Translocator protein (Rattus norvegicus, UniProt P16257); assay: The compound was tested for binding affinity against PBR(peripheral benzodiazepine receptor) in normal rat brain homogenate; assay type: tissue-based
Outline: (§2)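 Competitive displacement of [3H]Ro 5-4864 (1 nM final, 86.9 Ci/mmol) on rat whole-brain homogenate (~200 µg protein, 50 mM Tris-HCl pH 7.4) or C6/RG-2 cell homogenate (4 µg protein, 50 mM Tris-citrate pH 7.4). Incubation 60 min at 0-4 °C, duplicate tubes. Nonspecific binding with 10 µM PK-11195. Bound ligand collected by glass-fibre filtration, counted by scintillation, fitted by nonlinear regression.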

[13] = test system: D283 Med; assay: Glutathione (GSH) Concentrations D 283 MR cell line in Human Medulloblastoma Cells; assay type: functional
[14] = test system: Daoy; assay: Glutathione (GSH) Concentrations DAOY cell line in Human Medulloblastoma Cells; assay type: functional
[15] = test system: Daoy; assay: Glutathione S-Transferase (GST) Activity against DAOY MR cell line in Human Medulloblastoma Cells; assay type: functional
[16] = test system: D341 cell line; assay: Glutathione (GSH) Concentrations D341 cell line in Human Medulloblastoma Cells; assay type: functional
[17] = test system: Daoy; assay: Glutathione S-Transferase (GST) Activity against DAOY cell line in Human Medulloblastoma Cells; assay type: functional
[18] = molecular target: T1, Translocator protein; assay: Binding affinity for PBR (peripheral benzodiazepine receptor) in rat C6 glioma cells; assay type: cell-based; outline: as §2
[19] = test system: D341 cell line; assay: Glutathione S-Transferase (GST) Activity against D 341cell line in Human Medulloblastoma Cells; assay type: functional
[20] = test system: D283 Med; assay: Glutathione (GSH) Concentrations D 283 cell line in Human Medulloblastoma Cells; assay type: functional
[21] = test system: D283 Med; assay: Glutathione S-Transferase (GST) Activity against D 283 MR cell line in Human Medulloblastoma Cells; assay type: functional
[22] = test system: D341 cell line; assay: Glutathione (GSH) Concentrations D341 MR cell line in Human Medulloblastoma Cells; assay type: functional
[23] = test system: Daoy; assay: The compound was tested for cytotoxicity against DAOY(human) […] cell lines; assay type: functional, cell-based; outline: as §1
[24] = molecular target: T1, Translocator protein; assay: Binding affinity for PBR (peripheral benzodiazepine receptor) in rat RG-2 glioma cells; assay type: cell-based, RG2; outline: as §2
[25] = test system: Daoy; assay: Glutathione (GSH) Concentrations DAOY MR cell line in Human Medulloblastoma Cells; assay type: functional
[26] = test system: D341 cell line; assay: Glutathione S-Transferase (GST) Activity against D341 MR cell line in Human Medulloblastoma Cells; assay type: functional
[27] = test system: D283 Med; assay: Glutathione S-Transferase (GST) Activity against D283 cell line in Human Medulloblastoma Cells; assay type: functional
[28] = molecular target: Translocator protein (Rattus norvegicus) (UniProt P16257); assay: Benzodiazepine receptor density in normal rat brain homogenate; assay type: tissue-based; outline: as §2
[29] = molecular target: Translocator protein (Rattus norvegicus) (UniProt P16257); assay: Benzodiazepine receptor density in rat C6 glioma cells; assay type: cell-based; outline: as §2
[30] = molecular target: Translocator protein (Rattus norvegicus) (UniProt P16257); assay: Benzodiazepine receptor density in rat RG-2 glioma cells; assay type: cell-based; conditions: RG2; outline: as §2

T1 sequence (P16257 whole entry, looked up): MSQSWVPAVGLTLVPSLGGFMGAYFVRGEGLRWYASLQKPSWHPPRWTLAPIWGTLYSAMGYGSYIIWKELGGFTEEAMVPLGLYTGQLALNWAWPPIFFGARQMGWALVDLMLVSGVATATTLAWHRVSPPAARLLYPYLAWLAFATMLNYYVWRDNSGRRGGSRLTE
Translocator protein (Rattus norvegicus), sequence (P16257 whole entry, looked up): as above

| SMILES | pIC50 [1] | pIC50 [2] | pIC50 [3] | pIC50 [4] | pIC50 [5] | pIC50 [6] | pIC50 [7] | pIC50 [8] | pIC50 [9] | pIC50 [10] | pIC50 [12] | other results |
| --- | --- | --- | --- | --- | --- | --- | --- | --- | --- | --- | --- | --- |
| N[C@@H](Cc1ccc(N(CCCl)CCCl)cc1)C(=O)O | 5.17 | 4.13 | 4.45 | 3.85 | 4.82 | 3.99 | 4.91 | 4.28 | 4.96 |  |  |  |
| O=C1CN=C(c2ccccc2)c2cc(Cl)ccc2N1 [NORDAZEPAM] | < 3.70 |  | < 4.00 | < 3.70 | < 3.70 | < 4.00 | < 3.70 | < 3.70 | < 3.70 | < 3.70 | 3.28 | pIC50 [11]: < 3.70 |
| CCOC(=O)[C@@H](Cc1ccc(N(CCCl)CCCl)cc1)NC(=O)CCCN1C(=O)CN=C(c2ccccc2)c2cc(Cl)ccc21 | 4.14 | 4.13 | 4.76 | 4.53 | 4.46 | 4.68 | 4.60 | 4.48 | 4.36 | 4.60 | 3.49 | GSH [13]: 50.7 µM/g; GSH [14]: 11.4 µM/g; GST activity [15]: 84 nM min-1 (mg of protein)-1; GSH [16]: 17.5 µM/g; GST activity [17]: 88.7 nM min-1 (mg of protein)-1; pIC50 [18]: 3.54; GST activity [19]: 212.6 nM min-1 (mg of protein)-1; GSH [20]: 18.4 µM/g; GST activity [21]: 417.3 nM min-1 (mg of protein)-1; GSH [22]: 33.2 µM/g; pIC50 [23]: 4.40; pIC50 [24]: 3.41; GSH [25]: 10.8 µM/g; GST activity [26]: 327.9 nM min-1 (mg of protein)-1; GST activity [27]: 150.6 nM min-1 (mg of protein)-1 |
| CN1C(=O)CN=C(c2ccc(Cl)cc2)c2cc(Cl)ccc21 [RO-54864] |  |  | 3.86 |  | < 4.00 | < 4.00 |  |  | < 3.70 |  |  | Bmax (pM (mg of protein)-1) [28]: 0.29; Bmax (pM (mg of protein)-1) [29]: 22; Bmax (pM (mg of protein)-1) [30]: 33 |
